In the library only some 1.3% were active in any assay of this set; here they are far more common.
S100A4 inh HTS: blocks human S100A4 binding to myosin IIA peptide. AID 652163. actives 0.14% (n = 360,000). S100A4/TAMRA-MyoIIA peptide fluorescence polarization. P26447. inhibition, % at 10.7 µM;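 active = mean inhibition of at least 70% across replicates, with every replicate also reaching that level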
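Material: S100A4 monomer protein / Buffer or medium: 50 mM HEPES pH 7.2, 10 mM CaCl2, 100 mM KCl / Times: 5 min incubation before reading / Benchmarks: neutral control DMSO, positive control TFP / Reagent: labelled myosin peptide probe, 5 nM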
RAD52 anneal inh: inhibitors of human RAD52 DNA annealing; P43351; recombinant RAD52 DNA annealing, FRET fluorescence; inhibition, % at 18.7 µM; actives 0.46% (n = 360,000); AID 651710;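 active = every replicate showing at least 50% inhibition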
RAD54 branch: inhibitors of human RAD54 branch migration; Q92698; RAD54 Holliday junction branch migration, FAM/BHQ fluorescence; inhibition, % at 10.4 µM; actives 0.14% (n = 360,000); AID 602329;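 active = mean normalized replicate activity at least 40 and at least half of replicates scoring 40 or more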;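 also: 0% = median of neutral control wells and 100% = median of positive control wells; inhibitors cause a drop in the FAM fluorescence signal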
AF4-AF9 inh: blocks AF4 peptide binding to human AF9. P42568. AlphaScreen, biotin-AF4 peptide binding to FLAG-AF9. inhibition, % at 10 µM. actives 0.47% (n = 350,000). AID 651704;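 active = every replicate reaching a set inhibition limit, whatever the replicate mean, cut at about 25% in these data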;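 also: 0% = plate neutral control median and 100% = total signal loss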
Target sequence (P42568 whole entry, looked up): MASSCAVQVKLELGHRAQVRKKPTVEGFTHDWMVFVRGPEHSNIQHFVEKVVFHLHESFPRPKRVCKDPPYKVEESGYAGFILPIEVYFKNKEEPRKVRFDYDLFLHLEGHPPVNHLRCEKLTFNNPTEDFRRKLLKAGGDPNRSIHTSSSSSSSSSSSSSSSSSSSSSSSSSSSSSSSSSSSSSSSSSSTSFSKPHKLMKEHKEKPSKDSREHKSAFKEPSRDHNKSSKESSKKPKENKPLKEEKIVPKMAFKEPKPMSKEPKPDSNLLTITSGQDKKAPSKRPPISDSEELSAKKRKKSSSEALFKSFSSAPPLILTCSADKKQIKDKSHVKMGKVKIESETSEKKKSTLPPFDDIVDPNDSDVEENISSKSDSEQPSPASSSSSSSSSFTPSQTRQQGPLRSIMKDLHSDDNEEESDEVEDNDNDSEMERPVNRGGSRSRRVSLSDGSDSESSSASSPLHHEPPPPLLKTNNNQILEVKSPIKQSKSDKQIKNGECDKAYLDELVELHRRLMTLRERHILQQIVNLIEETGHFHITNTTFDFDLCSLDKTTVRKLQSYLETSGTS
INS-1E GSIS act: primary screen for activators of insulin secretion dependent on glucose, INS-1E cells, GLuc reporter luminescence; activation, % at 16.6 µM; AID 743287; actives 0.61% (n = 370,000); INS-1E GLuc reporter insulin secretion, 2-3 h;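 active = lowest replicate activation of at least 40%, so every replicate reaches that level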;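 also: 0% = median of neutral control wells and 100% = median of IBMX positive control wells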
* hit, by the source's call; ? = inconclusive; nt = no result given; ! = not active in a repeat.

SMILES	S100A4 inh HTS	RAD52 anneal inh	RAD54 branch	AF4-AF9 inh	INS-1E GSIS act
Cc1ccc(-c2nn(-c3ccccc3)cc2/C=C(\C#N)C(=O)NCc2ccccc2)cc1	nt	nt	nt	nt	19.7
C[C@H](CO)N1C[C@H](C)[C@@H](CN(C)S(C)(=O)=O)Oc2ccc(NC(=O)CCCN(C)C)cc2C1=O	0.1	-5.0	-18.5	-2.6	21.2
C[C@@H]1CCCCO[C@@H](CN(C)Cc2ccc3c(c2)OCO3)[C@@H](C)CN([C@H](C)CO)C(=O)c2cc(NC(=O)Cc3ccccc3)ccc2O1	nt	nt	2.6	nt	-15.5
CCOc1ccc2nc(NC3=NC(C)(C)C=C(C)N3)nc(C)c2c1	nt	nt	39.2	nt	nt
O=C(C[C@H]1CC[C@@H]2[C@H](COC[C@@H](O)CN2C(=O)c2cnccn2)O1)NCc1ccc(Cl)cc1	-4.1	0.0	-1.1	-3.7	0.5
CC(C)(C)OC(=O)C[C@@H]1C/C=C\C[C@H](CC(=O)N[C@H](CO)Cc2ccccc2)C(=O)N[C@H](Cc2ccccc2)COC1=O	-1.0	-19.2	-2.5	2.7	-2.9
CN(C)C(=O)c1cccc(-c2ccc([C@@H]3[C@@H](CO)N4C(=O)CNC[C@@H]34)cc2)c1	-8.7	-10.4	nt	-1.8	6.8
Cc1sc2nc(CN3CCCC3)nc(NCc3ccncc3)c2c1C	-1.1	1.6	nt	-1.0	6.7
Cc1ccc(-c2ccc3c(c2)O[C@@H](CN(C)C(=O)CN(C)C)[C@@H](C)CN([C@H](C)CO)S3(=O)=O)cc1	-2.5	58.2*	8.9	7.8	7.1
COc1ccccc1C(OC(=O)c1cccs1)C(=O)NCC1CCCO1 (centres undefined)	nt	nt	-10.0	nt	56.9*
COc1ccc2c3c([nH]c2c1)[C@@H](CO)N(C(=O)Nc1ccc(F)cc1)CC31CN(Cc2ccc(F)cc2)C1	-1.0	3.2	nt	4.5	-19.2
Cc1ccc2c(c1)N(C(C)C(=O)NCc1cccs1)C(=O)CO2 (centres undefined)	-4.4	-10.3	-3.3	-17.9	51.0*
O=C(Nc1ccc(Cl)cc1)N1[C@@H]2CNC[C@H]1C2c1ccc(-c2ccccc2)cc1 (some centres undefined)	-16.7	57.6*!	nt	-3.1	-13.6
COc1ccccc1NC(=O)N1C[C@@H](O)COC[C@H]2O[C@@H](CC(=O)N3CCC(Cc4ccccc4)CC3)CC[C@@H]21	nt	nt	7.2	nt	-28.0
CCCSc1ccc(-c2nn(-c3ccccc3)cc2/C=C(/C#N)C(=O)NCCCOC)cc1	nt	nt	0.4	nt	49.9*
CC1=C(N2CCOCC2)CCC1=O	85.5*	-2.1	-5.3	-1.4	7.7
CS(=O)(=O)c1ccc(C(=O)OCC(=O)Nc2cccnc2Cl)cc1[N+](=O)[O-]	-0.6	-2.8	6.3	nt	118.3*
OC[C@@H]1[C@@H](c2ccc(C#CC3CCCC3)cc2)[C@H]2CN(CCC(F)(F)F)CCCCN12	-59.3	12.7	22.6	23.0	169.7*
COc1ccc(CC(=O)OCC(=O)Nc2cccc(C(C)=O)c2)cc1OC	1.4	-1.9	5.5	7.0	59.2*
Cc1ccc(S(=O)(=O)Nc2cccc3c2O[C@H](CN(C)S(=O)(=O)c2ccc(F)cc2)[C@@H](C)CN([C@H](C)CO)C3=O)cc1	nt	nt	12.1	nt	19.0
C[C@H](CO)N1C[C@H](C)[C@H](CN(C)CC2CC2)Oc2cc(C#CCN(C)C)ccc2S1(=O)=O	-5.1	7.3	-1.9	-40.0	3.0
CC(C)CN(C(=O)C1CC1)C1CCS(=O)(=O)C1 (centres undefined)	1.7	-8.1	11.2	-3.4	7.4
CCNC(=O)Nc1ccc2c(c1)C(=O)N(C)[C@@H]1CC[C@H](CC(=O)NCCN3CCCC3)O[C@@H]1CO2	nt	nt	-17.4	nt	5.6
Cc1cc(C)c2oc(C(=O)N(Cc3ccc(F)cc3)C3CCS(=O)(=O)C3)cc(=O)c2c1 (centres undefined)	-14.8	-7.5	2.0	0.8	62.8*
Cc1ccc(-n2cc(CNCCCn3ccnc3C)c(-c3ccc(F)cc3)n2)cc1	-7.1	-8.1	30.1	26.4*	43.9*
SMILES	S100A4 inh HTS	RAD52 anneal inh	RAD54 branch	AF4-AF9 inh	INS-1E GSIS act
O=C(C[C@@H]1CC[C@@H](NC(=O)C2CCC2)[C@@H](CO)O1)NC1CCCCC1	1.0	-1.8	2.3	-2.5	-8.2
CC(=O)c1cccc(NC(=O)COC(=O)c2ccc(S(C)(=O)=O)c([N+](=O)[O-])c2)c1	-0.8	-3.0	nt	?	48.0*
COc1ccc(NC(=O)N2C[C@@H]3N[C@H](C2)C3c2ccc(-c3cccc(OC)c3)cc2)cc1 (some centres undefined)	-13.2	54.2*!	nt	5.0	-19.1
CCc1nc2c(OCc3ccccc3C(=O)OC)cccn2c1N(C)C(=O)c1ccncc1	-1.4	-21.5	-2.0	1.7	116.6*
CN(CCc1ccccc1)C(=O)c1ccc(NC(=O)Cc2cccc(NC(=O)C3CCN(C(=O)C4CCC4)CC3)c2)cc1	6.0	-36.9	-5.1	2.0	-4.9
Cc1ccc(-c2nc3c(=O)n(C)c4ccccc4c3o2)cc1	nt	nt	12.4	nt	79.2*
Cc1cc2c(cc1C)CSC(c1c(O)ccc3ccccc13)SC2	nt	nt	-1.2	nt	185.2*
